# According to ChEMBL document CHEMBL4342526, “Exploration of the Structural Space in 4(3H)-Quinazolinone Antibacterials” (J Med Chem, 2020):
# Tests used:
# Staphylococcus aureus [1] = assay: Selectivity ratio of MIC for Staphylococcus aureus ATCC 29213 in presence of bovine serum albumin to MIC for Staphylococcus aureus ATCC 29213 in absence of bovine serum albumin; assay type: functional
# In short: (§1)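 S. aureus ATCC29213 MIC was run by CLSI microdilution in cation-adjusted Mueller–Hinton broth plus 2% NaCl, with and without 0.5% bovine serum albumin. Compounds were two-fold serially diluted in triplicate, inoculum was 5 × 10^5 CFU/mL, and plates were incubated at 37 °C for 16–20 h. The endpoint was the lowest concentration with no visible growth.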
# Staphylococcus aureus [2] = assay: Antibacterial activity against Staphylococcus aureus ATCC 29213 measured after 16 to 20 hrs in presence of bovine serum albumin by microdilution method; assay type: functional; in short: as §1
# [3] = Elimination half life in ICR mouse at 10 mg/kg, iv by UV-UPLC analysis; assay type: ADME, organism-based; settings: in vivo
# In short: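 Female ICR mice, 6–8 weeks old, 20–25 g. Each received 50 μL by tail-vein injection (5 or 10 mg/kg) of a filter-sterilized 2 or 4 mg/mL solution in 20% DMSO/10% Tween-80/70% water. Terminal blood was collected and plasma harvested by centrifugation. Plasma was precipitated with acetonitrile containing internal standard, and the supernatant was analyzed by C18 UPLC with UV detection at 285 nm.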
# [4] = Oral bioavailability in ICR mouse at 10 mg/kg administered via gavage by UV-UPLC analysis; assay type: ADME, organism-based; settings: in vivo
# Staphylococcus aureus [5] = assay: (§2) Bactericidal activity against methicillin resistant Staphylococcus aureus NRS70 infected in ICR mouse model of neutropenic thigh infection assessed as log reduction in bacterial count in thigh at 20 mg/kg, sc administered at 8 hrs interval for 3 times starting from 1 hr post infection and measured 24 hrs post infection; assay type: functional
# In short: (§3)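 Female ICR mice (6–8 weeks, 20–25 g) made neutropenic with cyclophosphamide 200 mg/kg ip at 4 and 1 days pre-infection; 0.1 mL NRS70 at 1 × 10^6 CFU/mL in brain heart infusion injected into right thigh; drug in 10% DMSO/90% water sc every 8 h ×3 from 1 h post-infection; thigh CFU counted at 24 h; n = 8/group; mean ± SEM, one-way ANOVA with Tukey test.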
# Staphylococcus aureus [6] = assay: as §2, with “40” for “20”; assay type: functional; in short: as §3
# Staphylococcus aureus [7] = assay: […] activity against clindamycin/erythromycin/spectinomycin-resistant mec-positive Staphylococcus aureus NRS70 incubated for 16 to 20 hrs followed by re-plating on agar plate; assay type: functional; settings: read-out: MBC99.9
# Enterococcus faecalis = assay: Antibacterial activity against Enterococcus faecalis ATCC 29212 measured after 16 to 20 hrs by microdilution method; assay type: functional
# In short: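 CLSI broth microdilution: two-fold serial dilutions in triplicate in cation-adjusted Mueller–Hinton broth with 2% NaCl, inoculum 5 × 10^5 CFU/mL, incubated at 37 °C for 16–20 h. MIC is the lowest concentration preventing visible growth.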
# [8] = system: Staphylococcus epidermidis; assay: Antibacterial activity against Staphylococcus epidermidis ATCC 35547 measured after 16 to 20 hrs by microdilution method; assay type: functional
# In short: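 CLSI broth microdilution; two-fold serial compound dilutions in triplicate in cation-adjusted Mueller–Hinton broth with 2% NaCl, inoculum 5 × 10^5 CFU/mL; 37 °C for 16–20 h; MIC = lowest concentration with no visible growth.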
smiles,measurement,setting,value
N#Cc1ccc(/C=C/c2nc3ccccc3c(=O)n2-c2cc(C(=O)O)ccc2F)cc1,selectivity ratio,Staphylococcus aureus [1],<=4
same,MIC,Staphylococcus aureus [2],2 µg/mL
same,beta t1/2,[3],13.7 h
same,F,[4],65%
same,log(activity),Staphylococcus aureus [5],0.47
same,log(activity),Staphylococcus aureus [6],0.78
same,MBC,Staphylococcus aureus [7],> 128 µg/mL
same,MIC,Enterococcus faecalis,> 128 µg/mL
same,MIC,[8],0.25 µg/mL
